Test results as given in ChEMBL document CHEMBL4680077, “Differentiation of skeletal osteogenic progenitor cells to osteoblasts with 3,4-diarylbenzopyran based amide derivatives: Novel osteogenic agents” (Eur J Med Chem, 2016).
Activity calls are given as the source filed them. No cut-off for these calls is given here.

Experiments:
Calvarial osteoblast [1] = assay: Induction of osteoblast differentiation in mouse calvarial osteoblast assessed as increase in OCN mRNA expression at 1 pM incubated for 48 hrs by qPCR analysis; assay type: functional, cell-based
Procedure, shortened: (§1)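 Calvarial osteoblasts were treated at 1 pM for 24 and 48 h. Total RNA was extracted with TRIzol, and cDNA was made from 2 µg RNA. qPCR ran 40 cycles for BMP-2, RUNX-2, OCN and collagen type 1, with normalization to GAPDH. Mean ± SEM of three independent experiments.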

Calvarial osteoblast [2] = assay: Induction of osteoblast differentiation in mouse calvarial osteoblast assessed as increase in collagen type 1 mRNA expression at 1 pM incubated for 24 and 48 hrs by qPCR analysis; assay type: functional, cell-based; procedure, shortened: as §1
Mus musculus = assay: In vivo osteogenic activity in ovariectomized BALB/c mouse assessed as increase in femur bone volume density at 1 to 10 mg/kg, po via gavage administered for 1 month by microCT imaging analysis; assay type: functional, organism-based; settings: dose 1-10 mg/kg, time 1.0 months
Procedure, shortened: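 Ovariectomized female balb/c mice, 8 weeks old, 10 per group, received 1.0 or 10.0 mg kg-1 once daily by oral gavage (gum acacia vehicle) for 4 weeks, alongside sham and Ovx vehicle groups. Femurs were scanned by microCT. BV/TV, Tb.N and Tb.Sp were derived by the mean intercept length method. Mean ± SE.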

Calvarial osteoblast [3] = assay: Induction of osteoblast differentiation in mouse calvarial osteoblast assessed as increase in ERbeta expression at 1 pM incubated for 48 hrs by Western blot analysis; assay type: functional, cell-based
Procedure, shortened: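 Calvarial osteoblasts at 60–70% confluence were treated ± compound for 48 h, with 100 pM E2 as positive control. Lysates (30 µg protein) were resolved on 10% SDS-PAGE, transferred to PVDF and probed for ER-α and ER-β with HRP secondaries and ECL detection. Bands were quantified by densitometry normalized to β-actin.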

[4] = Elimination rate constant in Sprague-Dawley rat at 1 mg/kg, iv measured upto 24 hrs by LC-MS/MS analysis; assay type: ADME, organism-based; settings: in vivo
[5] = AUC (0 to 24 hrs) in Sprague-Dawley rat at 1 mg/kg, iv measured upto 24 hrs by LC-MS/MS analysis; assay type: ADME, organism-based; design: route intravenous, dose 1 mg/kg, time <=24; settings: in vivo
Procedure, shortened: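 Female Sprague-Dawley rats (n = 4 per route), fasted overnight (12-14 h); 1 mg/kg orally in 0.25% CMC suspension, or an i.v. tail-vein bolus in DMSO-PEG400-ethanol-water (4:3:1:2). Retro-orbital blood was taken up to 24 h, and plasma was extracted with n-hexane (halofantrine IS). LC-MS/MS linear range 0.5-200 ng/mL. AUC0-24 was calculated by the linear trapezoidal rule, non-compartmental; mean ± S.D.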

[6] = Cmax in Sprague-Dawley rat at 1 mg/kg, po measured upto 24 hrs by LC-MS/MS analysis; assay type: ADME, organism-based; design: route oral, dose 1 mg/kg, time <=24; settings: in vivo
Procedure, shortened: (§2)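 Female Sprague-Dawley rats (n = 4), fasted overnight 12–14 h, dosed orally at 1 mg kg-1 as a 0.25% CMC suspension and fed 3 h post-dose. Retro-orbital blood was taken from 0.25 to 24 h. Plasma was hexane-extracted and assayed by LC-MS/MS. Cmax and Tmax were read from the data; other parameters came from non-compartmental analysis. Mean ± S.D.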

[7] = Clearance in Sprague-Dawley rat at 1 mg/kg, po measured upto 24 hrs by LC-MS/MS analysis; assay type: ADME, organism-based; settings: in vivo; procedure, shortened: as §2
[8] = Oral bioavailability in Sprague-Dawley rat at 1 mg/kg measured upto 24 hrs by LC-MS/MS analysis; assay type: ADME, organism-based; settings: in vivo
Procedure, shortened: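 Oral (1 mg kg-1, 0.25% CMC) and i.v. (1 mg kg-1 bolus) groups of female SD rats, n = 4 each, sampled to 24 h and assayed by plasma LC-MS/MS. AUC0-∞ = AUC0-t + Clast/kel. %F = (AUC oral × dose i.v.)/(AUC i.v. × dose oral) × 100.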

[9] = Acute toxicity in Swiss albino mouse assessed as WBC count per thousand/mm3 at 5 mg/kg, po measured after 7 days (reference value: 6.84 +/- 0.83 /mm3); assay type: organism-based; settings: in vivo, 168 h, time 7 day
[10] = Acute toxicity in Swiss albino mouse assessed as creatinine level at 50 mg/kg, po measured after 7 days (reference value: 0.97 +/- 0.07 mg/dL); assay type: organism-based; settings: in vivo, 168 h, time 7 day
[11] = Acute toxicity in Swiss albino mouse assessed as creatinine level at 300 mg/kg, po measured after 7 days (reference value: 0.97 +/- 0.07 mg/dL); assay type: organism-based; settings: in vivo, 168 h, time 7 day
[12] = Acute toxicity in Swiss albino mouse assessed as neutrophil count at 1000 mg/kg, po measured after 7 days (reference value: 41.50 +/- 4.08 %); assay type: organism-based; settings: in vivo, 168 h, time 7 day
[13] = Acute toxicity in Swiss albino mouse assessed as monocyte count at 300 mg/kg, po measured after 7 days (reference value: 12.58 +/- 2.86 %); assay type: organism-based; settings: in vivo, 168 h, time 7 day
[14] = Acute toxicity in Swiss albino mouse assessed as eosinophil count at 5 mg/kg, po measured after 7 days (reference value: 6.34 +/- 1.04 %); assay type: organism-based; settings: in vivo, 168 h, time 7 day
[15] = Acute toxicity in Swiss albino mouse assessed as eosinophil count at 50 mg/kg, po measured after 7 days (reference value: 6.34 +/- 1.04 %); assay type: organism-based; settings: in vivo, 168 h, time 7 day
[16] = Acute toxicity in Swiss albino mouse assessed as basophil count at 300 mg/kg, po measured after 7 days (reference value: 1.50 +/- 0.29 %); assay type: organism-based; settings: in vivo, 168 h, time 7 day
[17] = Acute toxicity in Swiss albino mouse assessed as absolute spleen weight at 1000 mg/kg, po measured after 7 days (reference value: 0.17 +/- 0.03 g); assay type: organism-based; settings: in vivo, 168 h, time 7 day
[18] = Acute toxicity in Swiss albino mouse assessed as absolute kidney weight at 5 mg/kg, po measured after 7 days (reference value: 0.29 +/- 0.02 g); assay type: organism-based; settings: in vivo, 168 h, time 7 day
[19] = Acute toxicity in Swiss albino mouse assessed as absolute heart weight at 50 mg/kg, po measured after 7 days (reference value: 0.12 g); assay type: organism-based; settings: in vivo, 168 h, time 7 day
[20] = Acute toxicity in Swiss albino mouse assessed as absolute testes weight at 300 mg/kg, po measured after 7 days (reference value: 0.15+/- 0.01 g); assay type: organism-based; settings: in vivo, 168 h, time 7 day
[21] = Acute toxicity in Swiss albino mouse assessed as relative lung weight at 1000 mg/kg, po measured after 7 days (reference value: 0.70 +/- 0.08 %); assay type: organism-based; settings: in vivo, 168 h, time 7 day
[22] = Acute toxicity in Swiss albino mouse assessed as relative brain weight at 5 mg/kg, po measured after 7 days (reference value: 1.63 +/- 0.13 %); assay type: organism-based; settings: in vivo, 168 h, time 7 day
[23] = Acute toxicity in Swiss albino mouse assessed as relative heart weight at 5 mg/kg, po measured after 7 days (reference value: 0.51 +/- 0.02 %); assay type: organism-based; settings: in vivo, 168 h, time 7 day
[24] = Acute toxicity in Swiss albino mouse assessed as relative uterus weight at 50 mg/kg, po measured after 7 days (reference value: 1.63 +/- 0.71 %); assay type: organism-based; settings: in vivo, 168 h, time 7 day
[25] = Acute toxicity in Swiss albino mouse assessed as observational changes at 5 to 1000 mg/kg, po measured after 7 days; assay type: organism-based; settings: in vivo, 168 h, dose 5-1000 mg/kg, time 7 day
Procedure, shortened: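 Acute oral toxicity per OECD guidelines 420, 423 and 425. Swiss albino mice received a single oral dose at 5, 50, 300 or 1000 mg kg1 body weight, with vehicle controls. Animals were watched for morbidity, mortality and observational changes over 7 days. Tail-vein blood was then taken for hematology and serum biochemistry. Organs were inspected at sacrifice. n = 6 per group.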

**Q.** Which Activity (Calvarial osteoblast [1]) does the source give for CCCCN(C)C(=O)CCCCOc1ccc([C@H]2c3ccc(OC)cc3OC(C)(C)[C@@H]2c2ccccc2)cc1 here?
**A.** Active

**Q.** What about the Activity (Calvarial osteoblast [2]) of the same compound?
**A.** Active

**Q.** What about the Activity (Mus musculus) of the same compound?
**A.** Active

**Q.** And the Activity (Calvarial osteoblast [3])?
**A.** Active

**Q.** And the k el at 24 h [4]?
**A.** 5.47e-05 s⁻¹

**Q.** What about the AUC(0-t) [5] of the same compound?
**A.** 852 ng·h/mL

**Q.** What about the Cmax [6] of the same compound?
**A.** 38.9 ng/mL

**Q.** And the CL [7]?
**A.** 18.3 mL/min/kg

**Q.** And the bioavailability [8]?
**A.** 13.2%

**Q.** What about the Activity [9] of the same compound?
**A.** 6.1 10^3/mm3

**Q.** What about the Activity [10] of the same compound?
**A.** 0.8 mg/dL

**Q.** What about the Activity [11] of the same compound?
**A.** 0.97 mg/dL

**Q.** What about the Activity [12] of the same compound?
**A.** 46.03%

**Q.** What about the Activity [13] of the same compound?
**A.** 8.99%

**Q.** What about the Activity [14] of the same compound?
**A.** 8.35%

**Q.** And the Activity [15]?
**A.** 6.99%

**Q.** What about the Activity [16] of the same compound?
**A.** 1.25%

**Q.** What about the Activity [17] of the same compound?
**A.** 0.1 g

**Q.** And the Activity [18]?
**A.** 0.28 g

**Q.** And the Activity [19]?
**A.** 0.12 g

**Q.** And the Activity [20]?
**A.** 0.14 g

**Q.** What about the Activity [21] of the same compound?
**A.** 0.75%

**Q.** What about the Activity [22] of the same compound?
**A.** 1.46%

**Q.** And the Activity [23]?
**A.** 0.48%

**Q.** And the Activity [24]?
**A.** 1.17%

**Q.** And the Activity [25]?
**A.** Non-Toxic
